Measured values reported in ChEMBL document CHEMBL4513216, “Probing the Open Global Health Chemical Diversity Library for Multistage-Active Starting Points for Next-Generation Antimalarials” (ACS Infect Dis, 2020).

Experiment: Toxicity liver stage against HepG2, at 10uM
Assay type: cell-based
Design: test concentration 10 uM, cell line HepG2-A16-CD81EGFP
Details: human, HepG2-A16-CD81EGFP cells; read-out: INHIBITION
Summary of the method: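 Uninfected HepG2-A16-CD81EGFP cells, 3 × 10^3 per well, 1536-well, plated on prespotted compound at 10 μM final, parasite-free screening media added to match infected plates; puromycin 10 μM positive, DMSO 0.5% negative; run in parallel with 48 h PbLuc assay at 37 °C, 5% CO2; viability by CellTiter-Glo luminescence, normalized to controls.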

| SMILES | cytotoxicity at 10 µM [%] |
| --- | --- |
| CC(=O)c1ccc(N2CCN(C(=O)NC(C)c3ccc(C)o3)CC2)cc1 (centres undefined) | 10.1 |
| CC(=O)NC(Cc1c[nH]c2cc(F)ccc12)C(=O)Nc1nonc1C (centres undefined) | -9.93 |
| OCc1cc2ccccc2nc1N1CCCC1 | -8.82 |
| CCN(CC1COc2ccccc2O1)C(=O)C1=NN(C)C(=O)CC1 (centres undefined) | -39.6 |
| COCCN1C[C@@H](C)[C@@]2(COCCN(C(=O)Cc3ccccc3)C2)C1 | -12.4 |
| O=c1[nH]c(C2CCOC2)nc2ccc(Br)cc12 (centres undefined) | 7.85 |
| Cc1ccc(NCc2ccc(C#N)cc2)c(CN(C)C)c1 | -3.07 |
| CCn1ncc2c1C(COCC1CC1)CN(S(=O)(=O)N(C)C)C2 (centres undefined) | -10.4 |
| CN(Cc1cc2cc(F)ccc2[nH]1)C(=O)C1CC(=O)N(C(C)(C)C)C1 (centres undefined) | 0.993 |
| Cc1cccc(C(C)(C)NC(=O)CS(=O)(=O)CC(C)C)c1 | 0.927 |
| Cc1nnn2c1COCC(CNC(=O)c1ccnnc1)C2 (centres undefined) | -1.35 |
| Cc1cc(NC(=O)N2CCCC2C(C)(C)O)c2ncccc2c1 (centres undefined) | 6.87 |
| CN(c1cccc2ccccc12)S(=O)(=O)c1cc(C(=O)O)cs1 | -2.88 |
| CC(C)(C)OC(=O)N1CCC(C(=O)NCc2cc3ccccc3[nH]2)C1 (centres undefined) | 2.34 |
| Cc1cccc(-n2cnnc2CCCN2CCOCC2)c1 | -2.42 |
| COc1cccc(C(=O)NC(c2ccccn2)C2CCC(CN)CC2)c1 (centres undefined) | -9.33 |
| CCS(=O)(=O)c1ncc(CN(C)Cc2ccc(C)o2)n1CCOC | -4.66 |
| COc1ccc(S(=O)(=O)NCCC(O)c2ccoc2)c(C)c1 (centres undefined) | -0.608 |
| O=C(CCNC(=O)c1ccoc1)Nc1ccccc1F | -8.38 |
| CN(C)C(=O)COCC1CN(Cc2ccoc2)Cc2nnn(C)c21 (centres undefined) | 1.81 |
| Cc1ccc(CCN2CCC(N(C)Cc3noc(C4CC4)n3)C2)cc1 (centres undefined) | -8.31 |
| CN1CCN(Cc2cccnc2)C(=O)C12CCN(C1CCOC1)CC2 (centres undefined) | -111 |
| Cc1cccc(CN2CC[C@H]3CO[C@H](CNC(=O)N(C)C)[C@H]3C2)c1 | 1.47 |
| CC(C)(C)S(=O)(=O)c1ccc(N2CCC(n3ccnc3)CC2)cn1 | -6.62 |
| O=C(NCCn1cccn1)C1CCC(=O)N(CC2CCCCC2)C1 (centres undefined) | 6.8 |
| CC(C)NC(=O)C1CCC2(CCN(Cc3cnn(C)c3)CC2)C1 (centres undefined) | 2.77 |
| CN(C)c1cc(CNc2ccc(S(=O)(=O)C(C)(C)C)nc2)ccn1 | -7.33 |

| SMILES | cytotoxicity at 10 µM [%] |
| --- | --- |
| CCOCC1c2c(cnn2CC2CC2)CCN1Cc1nccs1 (centres undefined) | 85.9 |
| CC(C)C[C@H](N)c1nnc(SCC(=O)Nc2ccc(Br)cc2)o1 | -4.99 |
| CCc1cccc(NC(=O)CCC(=O)N(C)Cc2nc(C)c[nH]2)c1 | -1.92 |
| Cc1cc(CNC(=O)NC(C)(CO)C2CC2)c(C)s1 (centres undefined) | 3.46 |
| CCN(C(=O)C1CC1)C(c1cccnc1)c1ccc2c(c1)CCO2 (centres undefined) | 1.46 |
| O=C1N(Cc2ccc(F)c(F)c2)CCCC1(O)CNCc1ccccn1 (centres undefined) | -2.63 |
| CC(=O)c1cccc(S(=O)(=O)N2CSCC2C(=O)NCC(F)(F)F)c1 (centres undefined) | 3.78 |
| Cc1ccc(Cl)cc1-n1nnnc1C1(N2CCCC2)CCCCC1 | 18.9 |
| Cc1ccc2nc(C)cc(C(=O)NC(C)c3nnn[nH]3)c2c1 (centres undefined) | 7.8 |
| CCc1cc(N2CCC(n3cc(C(=O)NC4CC4)nn3)CC2)ncn1 | 27.7 |
| C1=C(CNC2CCc3ncnn3C2)COc2ccccc21 (centres undefined) | -2.28 |
| CN(Cc1cccs1)C(=O)CN1C(=O)c2cc(Cl)c(Cl)cc2C1=O | -6.13 |
| C[C@@H]1CN(S(=O)(=O)N2CCCCCC2)C[C@@]1(O)C1CCC1 | 17.6 |
| COc1cc(OC)cc(-c2noc(CC(N)c3ccccc3)n2)c1 (centres undefined) | 4.47 |
| CCc1ccc(S(=O)(=O)N2CCCC3(CCCN3S(C)(=O)=O)C2)cc1 (centres undefined) | -2.98 |
| O=C(c1cccnc1)N1CCn2nnc(COc3ccccn3)c2C1 | -76.2 |
| COC[C@@H]1CC[C@H]2[C@H](CCN2S(=O)(=O)c2cccc(F)c2)O1 | 2.24 |
| CSC1=Nc2c(cnn2-c2ccc(Cl)cc2)C2=NCCCN12 | 7.41 |
| CC(C)c1nnc(CN(C)Cc2ccccc2-c2ccccc2)o1 | 5.98 |
| CO[C@@H]1CC[C@@H](NS(=O)(=O)c2cn(C)nc2C)[C@H]1O | -3.11 |
| NCCc1nc(N(Cc2nccs2)C2CC2)c2ccccc2n1 | -16.1 |
| CC(C)=CCN1CCN(CCCOc2ccccc2)[C@H]2CS(=O)(=O)C[C@H]21 | -8.34 |
| CC(C)n1cnc2c(-c3cccnc3)nc(C3CCNCC3)cc21 | -114 |
| CC(C)N1Cc2cccc(NCC(=O)N(C)C3CCCCC3)c2C1 | 4.83 |
| Cc1cnc(N2CCN3C[C@H](OCc4cccc(C)n4)C[C@H]3C2)nc1 | -1.25 |
| O=C(NC1CCNC1)C1(N2CCCCC2)Cc2ccccc2C1 (centres undefined) | -5.76 |
| Cn1cc(C[C@H]2[C@H](O)CCN2Cc2ccc3c(c2)OCO3)cn1 | -80.5 |
